ChEMBL document CHEMBL4270606, “Pyridine bioisosteres of potent GluN2B subunit containing NMDA receptor antagonists with benzo[7]annulene scaffold” (Eur J Med Chem, 2018)

How the values were obtained:
Sus scrofa = organism: Sus scrofa; experiment: Displacement of [3H]-(+)-MK-801 from PCP binding site of NMDA receptor in pig brain cortex membranes at 1 uM after 120 mins by solid scintillation counting relative to control; type: cell membranes
In short: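 Single 1 µM test concentration: inhibition (%) of 2 nM [3H]-(+)-MK-801 binding to pig brain cortex membranes (about 100 µg protein). Buffer was 5 mM TRIS/1 mM EDTA, pH 7.5, at rt. Nonspecific binding defined with 10 µM unlabeled (+)-MK-801. Bound radioactivity collected by filtration and counted by solid scintillation.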

[1] = biological target: Glutamate NMDA receptor; GRIN1/GRIN2B (Homo sapiens, UniProt Q05586+Q13224); experiment: Displacement of [3H]-ifenprodil from GluN1a/GluN2B (unknown origin) expressed in L(tk-) cell membranes after 120 mins by scintillation counting analysis
Sequence of Glutamate NMDA receptor; GRIN1/GRIN2B (Q13224 whole entry, other chains not shown): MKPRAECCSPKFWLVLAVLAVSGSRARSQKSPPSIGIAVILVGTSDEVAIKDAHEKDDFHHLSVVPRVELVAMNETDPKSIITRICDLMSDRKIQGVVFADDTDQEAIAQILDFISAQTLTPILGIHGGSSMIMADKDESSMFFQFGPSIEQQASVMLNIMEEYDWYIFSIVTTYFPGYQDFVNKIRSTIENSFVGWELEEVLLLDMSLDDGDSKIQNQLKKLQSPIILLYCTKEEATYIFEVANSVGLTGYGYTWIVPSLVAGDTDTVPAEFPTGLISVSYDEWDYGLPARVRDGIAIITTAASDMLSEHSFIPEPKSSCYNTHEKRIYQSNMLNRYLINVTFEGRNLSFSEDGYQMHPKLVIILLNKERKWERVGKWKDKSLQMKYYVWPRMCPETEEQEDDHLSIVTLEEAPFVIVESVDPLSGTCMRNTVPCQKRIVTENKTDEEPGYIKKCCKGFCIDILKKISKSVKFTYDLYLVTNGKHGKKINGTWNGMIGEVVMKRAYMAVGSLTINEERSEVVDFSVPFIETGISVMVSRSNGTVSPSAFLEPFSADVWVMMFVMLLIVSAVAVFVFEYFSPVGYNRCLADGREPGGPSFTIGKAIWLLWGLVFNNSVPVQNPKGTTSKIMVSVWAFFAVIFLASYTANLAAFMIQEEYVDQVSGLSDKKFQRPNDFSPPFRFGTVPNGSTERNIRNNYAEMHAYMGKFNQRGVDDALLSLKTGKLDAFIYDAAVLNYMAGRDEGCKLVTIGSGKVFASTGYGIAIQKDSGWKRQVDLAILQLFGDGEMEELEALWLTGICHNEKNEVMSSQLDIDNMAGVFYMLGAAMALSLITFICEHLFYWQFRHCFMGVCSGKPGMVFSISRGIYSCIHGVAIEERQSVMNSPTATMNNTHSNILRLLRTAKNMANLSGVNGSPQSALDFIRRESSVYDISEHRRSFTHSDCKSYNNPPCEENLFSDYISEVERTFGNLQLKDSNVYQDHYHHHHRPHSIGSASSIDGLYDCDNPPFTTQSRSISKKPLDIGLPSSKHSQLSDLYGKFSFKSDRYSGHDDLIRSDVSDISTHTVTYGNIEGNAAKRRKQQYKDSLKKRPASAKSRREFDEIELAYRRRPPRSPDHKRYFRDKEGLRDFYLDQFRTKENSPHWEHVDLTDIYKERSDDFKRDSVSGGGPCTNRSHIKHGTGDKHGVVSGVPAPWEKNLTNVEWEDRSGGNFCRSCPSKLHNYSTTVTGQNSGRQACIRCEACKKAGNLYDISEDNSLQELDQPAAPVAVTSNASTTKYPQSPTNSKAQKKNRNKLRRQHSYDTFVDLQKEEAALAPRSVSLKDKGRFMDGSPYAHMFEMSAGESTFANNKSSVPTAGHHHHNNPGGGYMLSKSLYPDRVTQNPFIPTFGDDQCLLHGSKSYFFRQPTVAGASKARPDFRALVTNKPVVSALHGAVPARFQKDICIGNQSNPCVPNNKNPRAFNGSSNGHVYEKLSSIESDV

[2] = Displacement of [3H]-(+)-MK-801 from PCP binding site of NMDA receptor in pig brain cortex membranes after 120 mins by solid scintillation counting; type: cell membranes, Sus scrofa
In short: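 Pig brain cortex membranes (about 100 µg protein) incubated with 2 nM [3H]-(+)-MK-801 and test compound at 10^-5 to 10^-9 mol/L (final) in 5 mM TRIS/1 mM EDTA, pH 7.5, at rt with shaking. Nonspecific binding defined with 10 µM unlabeled (+)-MK-801. Filtration, melted solid scintillator, [3H] counting. Duplicates. IC50 by non-linear regression, converted to Ki via Cheng-Prusoff (Kd 2.26 nM). Mean ± SEM of three experiments.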

[3] = biological target: Sigma non-opioid intracellular receptor 1 (Cavia porcellus, UniProt Q60492); experiment: Displacement of [3H]-(+)-pentazocine from sigma1 receptor in guinea pig brain cortex membrane after 120 mins by scintillation counting method; type: cell membranes
Sequence of Sigma non-opioid intracellular receptor 1 (Q60492 whole entry): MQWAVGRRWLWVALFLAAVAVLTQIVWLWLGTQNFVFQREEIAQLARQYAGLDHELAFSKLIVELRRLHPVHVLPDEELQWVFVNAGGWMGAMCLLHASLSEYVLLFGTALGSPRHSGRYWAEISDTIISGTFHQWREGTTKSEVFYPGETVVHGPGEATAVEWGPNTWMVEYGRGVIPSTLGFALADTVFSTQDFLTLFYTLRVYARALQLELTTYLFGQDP

[4] = biological target: T1, Sigma intracellular receptor 2 (Rattus norvegicus, UniProt Q5U3Y7); experiment: Displacement of [3H]-di-o-tolylguanidine from sigma2 receptor in rat liver membranes incubated for 120 mins by scintillation counting method; type: cell membranes, Membrane
T1 sequence (Q5U3Y7 whole entry): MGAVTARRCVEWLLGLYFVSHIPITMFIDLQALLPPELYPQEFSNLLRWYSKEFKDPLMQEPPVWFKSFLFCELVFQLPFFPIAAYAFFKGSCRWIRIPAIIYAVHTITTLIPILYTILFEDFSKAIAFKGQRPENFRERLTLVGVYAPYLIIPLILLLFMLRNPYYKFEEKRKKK

SMILES	inhibition (Sus scrofa)	Ki [1]	IC50 [2]	Ki [3]	Ki [4]
CN(CCCc1ccccc1)C1CCc2cccnc2CC1 (stereo not given)	0%	445 nM	> 1000 nM	261 nM	68 nM
CN(CCCCc1ccccc1)C1CCc2cccnc2CC1 (stereo not given)	5%	477 nM	> 1000 nM	263 nM	115 nM
c1ccc(CCCCNC2CCc3cccnc3CC2)cc1 (stereo not given)	8%	149 nM	> 1000 nM	214 nM	68 nM
c1ccc(CCCNC2CCc3cccnc3CC2)cc1 (stereo not given)	10%	302 nM	> 1000 nM	992 nM	276 nM
c1ccc(CNC2CCc3cccnc3CC2)cc1 (stereo not given)	0%	> 1000 nM	> 1000 nM	942 nM	490 nM
